Data reported in ChEMBL document CHEMBL3739352, “Anticonvulsant activity, crystal structures, and preliminary safety evaluation of N-trans-cinnamoyl derivatives of selected (un)modified aminoalkanols” (Eur J Med Chem, 2016).
One block for each molecule: values may come before it. Active and inactive are the calls of the source. The rule behind the calls is not given here.

What was measured:
[1] = tested on: Mus musculus; experiment: Neurotoxicity in albino Carworth Farms No.1 mouse at 300 mg/kg, ip after 0.5 hrs by rotarod test; type: toxicity, organism-based; conditions: in vivo
Procedure, shortened: (§1)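 Mice (albino Carworth Farms No.1) were dosed i.p. at 30, 100 or 300 mg/kg in 0.5% methylcellulose. They were tested 0.5 and 4 h later on a 1-inch knurled rod rotating at 6 rpm. Neurotoxicity was scored if a mouse could not stay on the rod for at least 1 min in each of three trials. Results are given as animals toxic/animals tested, with deaths noted.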

[2] = tested on: Mus musculus; experiment: Anticonvulsant activity in albino Carworth Farms No.1 mouse assessed as protection against subcutaneous dosed pentetrazol-induced seizures at 100 mg/kg, ip after 4 hrs; type: functional, organism-based
Procedure, shortened: (§2)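 Mouse i.p. screen in Carworth Farms No.1 albino mice at 30, 100 or 300 mg/kg in 0.5% methylcellulose. Testing was at 0.5 and 4 h after injection, by maximal electroshock or by subcutaneous pentetrazol challenge. Scoring was number protected / number used.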

[3] = tested on: Mus musculus; experiment: Anticonvulsant activity in albino Carworth Farms No.1 mouse assessed as protection against subcutaneous dosed pentetrazol-induced seizures at 100 mg/kg, ip after 0.5 hrs; type: functional, organism-based; procedure, shortened: as §2
[4] = tested on: Mus musculus; experiment: Anticonvulsant activity in albino Carworth Farms No.1 mouse assessed as protection against subcutaneous dosed pentetrazol-induced seizures at 30 mg/kg, ip after 4 hrs; type: functional, organism-based; procedure, shortened: as §2
[5] = tested on: Mus musculus; experiment: Anticonvulsant activity in albino Carworth Farms No.1 mouse assessed as protection against maximal electroshock-induced seizures at 300 mg/kg, ip after 4 hrs; type: functional, organism-based; procedure, shortened: as §2
[6] = tested on: Mus musculus; experiment: Anticonvulsant activity in albino Carworth Farms No.1 mouse assessed as protection against maximal electroshock-induced seizures at 300 mg/kg, ip after 0.5 hrs; type: functional, organism-based; procedure, shortened: as §2
[7] = tested on: Mus musculus; experiment: Anticonvulsant activity in albino Carworth Farms No.1 mouse assessed as protection against maximal electroshock-induced seizures at 100 mg/kg, ip after 4 hrs; type: functional, organism-based; procedure, shortened: as §2
[8] = tested on: Mus musculus; experiment: Anticonvulsant activity in albino Carworth Farms No.1 mouse assessed as protection against maximal electroshock-induced seizures at 30 mg/kg, ip after 0.5 hrs; type: functional, organism-based; procedure, shortened: as §2
[9] = tested on: Salmonella typhimurium; experiment: Mutagenicity in Salmonella typhimurium TA98 assessed as number of revertants at 500 ug/plate by Ames test (reference value: 23 +/- 3); type: toxicity, organism-based; conditions: salmonella enterica subsp. enterica serovar typhimurium
[10] = tested on: Salmonella typhimurium; experiment: Mutagenicity in Salmonella typhimurium TA100 assessed as mutagenic index at 4 ug/plate by Ames test; type: toxicity, organism-based; conditions: salmonella enterica subsp. enterica serovar typhimurium
Procedure, shortened: (§3)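 Ames preincubation test. Strain culture was grown 12 h at 37 °C in nutrient broth, then mixed with compound in DMSO (final 4, 20, 100, 500, 1000 per plate) and buffer in top agar with trace histidine. This was plated on glucose minimal agar for 48 h at 37 °C. Mutagenic index = revertants with compound / DMSO control revertants, from three independent repeats.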

[11] = tested on: Salmonella typhimurium; experiment: Mutagenicity in Salmonella typhimurium TA100 assessed as mutagenic index at 20 ug/plate by Ames test; type: toxicity, organism-based; conditions: salmonella enterica subsp. enterica serovar typhimurium; procedure, shortened: as §3
[12] = tested on: Salmonella typhimurium; experiment: Mutagenicity in Salmonella typhimurium TA100 assessed as mutagenic index at 100 ug/plate by Ames test; type: toxicity, organism-based; conditions: salmonella enterica subsp. enterica serovar typhimurium; procedure, shortened: as §3
[13] = tested on: Salmonella typhimurium; experiment: Mutagenicity in Salmonella typhimurium TA100 assessed as mutagenic index at 500 ug/plate by Ames test; type: toxicity, organism-based; conditions: salmonella enterica subsp. enterica serovar typhimurium; procedure, shortened: as §3
[14] = tested on: Salmonella typhimurium; experiment: Mutagenicity in Salmonella typhimurium TA100 assessed as assessed as mutagenic index at 1000 ug/plate by Ames test; type: toxicity, organism-based; conditions: salmonella enterica subsp. enterica serovar typhimurium; procedure, shortened: as §3
[15] = tested on: Salmonella typhimurium; experiment: Mutagenicity in Salmonella typhimurium TA1535 assessed as assessed as mutagenic index at 4 ug/plate by Ames test; type: toxicity, organism-based; conditions: salmonella enterica subsp. enterica serovar typhimurium; procedure, shortened: as §3
[16] = tested on: Salmonella typhimurium; experiment: Mutagenicity in Salmonella typhimurium TA1535 assessed as assessed as mutagenic index at 20 ug/plate by Ames test; type: toxicity, organism-based; conditions: salmonella enterica subsp. enterica serovar typhimurium; procedure, shortened: as §3
[17] = tested on: Salmonella typhimurium; experiment: Mutagenicity in Salmonella typhimurium TA1535 assessed assessed as mutagenic index at 100 ug/plate by Ames test; type: toxicity, organism-based; conditions: salmonella enterica subsp. enterica serovar typhimurium
[18] = tested on: Salmonella typhimurium; experiment: Mutagenicity in Salmonella typhimurium TA1535 assessed as mutagenic index at 1000 ug/plate by Ames test; type: toxicity, organism-based; conditions: salmonella enterica subsp. enterica serovar typhimurium
[19] = tested on: Salmonella typhimurium; experiment: Mutagenicity in Salmonella typhimurium TA98 assessed as mutagenic index at 4 ug/plate by Ames test; type: toxicity, organism-based; conditions: salmonella enterica subsp. enterica serovar typhimurium
[20] = tested on: Salmonella typhimurium; experiment: Mutagenicity in Salmonella typhimurium TA98 assessed as mutagenic index at 500 ug/plate by Ames test; type: toxicity, organism-based; conditions: salmonella enterica subsp. enterica serovar typhimurium
[21] = tested on: Mus musculus; experiment: Neurotoxicity in albino Carworth Farms No.1 mouse at 300 mg/kg, ip after 4 hrs by rotarod test; type: toxicity, organism-based; conditions: in vivo; procedure, shortened: as §1
[22] = Lipophilicity of the compound using 95% methanol in water at 1 mg/ml by RT-TLC analysis; type: physicochemical; conditions: buffer
Procedure, shortened: (§4)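 Reversed-phase TLC with a methanol–water mobile phase at the stated methanol content (v/v). Compounds were spotted from 1 mg/mL methanol solutions after 1 h chamber saturation and located under UV light. Rf was measured and RM = log(1/Rf − 1) calculated.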

[23] = Lipophilicity of the compound using 90% methanol in water at 1 mg/ml by RT-TLC analysis; type: physicochemical; conditions: buffer; procedure, shortened: as §4
[24] = Lipophilicity of the compound using 65% methanol in water at 1 mg/ml by RT-TLC analysis; type: physicochemical; conditions: buffer; procedure, shortened: as §4
[25] = Lipophilicity of the compound at 1 mg/ml by RT-TLC analysis relative to 0% methanol; type: physicochemical; conditions: methanol/water
Procedure, shortened: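 Reversed-phase TLC used methanol–water mobile phases of 95–65% methanol. Compounds were applied from 1 mg/mL methanol solutions after 1 h chamber saturation, with UV detection. RM = log(1/Rf − 1) was calculated at each methanol level and extrapolated linearly (RM = RM0 + bC) to 0% methanol to give RM0.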

[26] = tested on: Salmonella typhimurium; experiment: Mutagenicity in Salmonella typhimurium TA1535 assessed as number of revertants at 500 ug/plate by Ames test (reference value: 10 +/- 3); type: toxicity, organism-based; conditions: salmonella enterica subsp. enterica serovar typhimurium
[27] = tested on: Salmonella typhimurium; experiment: Mutagenicity in Salmonella typhimurium TA1535 assessed as number of revertants at 100 ug/plate by Ames test (reference value: 10 +/- 3); type: toxicity, organism-based; conditions: salmonella enterica subsp. enterica serovar typhimurium
[28] = tested on: Salmonella typhimurium; experiment: Mutagenicity in Salmonella typhimurium TA1535 assessed as number of revertants at 20 ug/plate by Ames test (reference value: 10 +/- 3); type: toxicity, organism-based; conditions: salmonella enterica subsp. enterica serovar typhimurium
[29] = tested on: Salmonella typhimurium; experiment: Mutagenicity in Salmonella typhimurium TA1535 assessed as number of revertants at 4 ug/plate by Ames test (reference value: 10 +/- 3); type: toxicity, organism-based; conditions: salmonella enterica subsp. enterica serovar typhimurium
[30] = tested on: Salmonella typhimurium; experiment: Mutagenicity in Salmonella typhimurium TA100 assessed as number of revertants at 1000 ug/plate by Ames test (reference value: 77 +/-4); type: toxicity, organism-based; conditions: salmonella enterica subsp. enterica serovar typhimurium
Procedure, shortened: (§5)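 Salmonella TA100 preincubation Ames assay: overnight-type 12 h broth culture at 37 °C, compound in DMSO at final 4–1000 per plate, top agar with trace histidine, glucose minimal agar, 48 h at 37 °C. Revertant colonies per plate were counted, with a DMSO negative control and a sodium azide positive control. Three independent repetitions were run.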

[31] = tested on: Salmonella typhimurium; experiment: Mutagenicity in Salmonella typhimurium TA100 assessed as number of revertants at 500 ug/plate by Ames test (reference value: 77 +/-4); type: toxicity, organism-based; conditions: salmonella enterica subsp. enterica serovar typhimurium; procedure, shortened: as §5
[32] = tested on: Salmonella typhimurium; experiment: Mutagenicity in Salmonella typhimurium TA100 assessed as number of revertants at 100 ug/plate by Ames test (reference value: 77 +/-4); type: toxicity, organism-based; conditions: salmonella enterica subsp. enterica serovar typhimurium; procedure, shortened: as §5
[33] = tested on: Salmonella typhimurium; experiment: Mutagenicity in Salmonella typhimurium TA100 assessed as number of revertants at 20 ug/plate by Ames test (reference value: 77 +/-4); type: toxicity, organism-based; conditions: salmonella enterica subsp. enterica serovar typhimurium; procedure, shortened: as §5
[34] = tested on: Salmonella typhimurium; experiment: Mutagenicity in Salmonella typhimurium TA100 assessed as number of revertants at 4 ug/plate by Ames test (reference value: 77 +/-4); type: toxicity, organism-based; conditions: salmonella enterica subsp. enterica serovar typhimurium; procedure, shortened: as §5

- Rm [22]: -0.66
- Rm [23]: -0.55
- Rm [24]: 0.25
- Rm [25]: 2.093
Structure (SMILES): CCC(CO)NC(=O)/C=C/c1ccccc1 (racemic)
- Activity [1]: Non-toxic
- Activity [2]: inactive
- Activity [3]: inactive
- Activity [4]: inactive
- Activity [5]: inactive
- Activity [6]: Active
- Activity [7]: inactive
- Activity [8]: inactive
- Activity [9]: 21
- Activity_index [10]: 0.9
- Activity_index [11]: 0.8
- Activity_index [12]: 0.8
- Activity_index [13]: 0.9
- Activity_index [14]: 0.8
- Activity_index [15]: 1.1
- Activity_index [16]: 0.5
- Activity_index [17]: 1.4
- Activity_index [18]: 1.3
- Activity_index [19]: 0.9
- Activity_index [20]: 0.9
- Activity [21]: Non-toxic
- Activity [26]: 13
- Activity [27]: 14
- Activity [28]: 5
- Activity [29]: 11
- Activity [30]: 64
- Activity [31]: 72
- Activity [32]: 64
- Activity [33]: 62
- Activity [34]: 68

- Rm [22]: -0.69
- Rm [23]: -0.6
- Rm [24]: -0.03
- Rm [25]: 1.39
Structure (SMILES): CC(CO)NC(=O)/C=C/c1ccccc1 (racemic)
- Activity [1]: Non-toxic
- Activity [2]: inactive
- Activity [3]: inactive
- Activity [4]: inactive
- Activity [5]: Active
- Activity [6]: Active
- Activity [7]: inactive
- Activity [8]: inactive
- Activity [9]: 24
- Activity_index [10]: 0.9
- Activity_index [11]: 0.8
- Activity_index [12]: 0.9
- Activity_index [13]: 0.8
- Activity_index [14]: 0.9
- Activity_index [15]: 1.5
- Activity_index [16]: 0.6
- Activity_index [17]: 0.5
- Activity_index [18]: 0.6
- Activity_index [19]: 0.9
- Activity_index [20]: 1
- Activity [21]: Non-toxic
- Activity [26]: 8
- Activity [27]: 5
- Activity [28]: 6
- Activity [29]: 15
- Activity [30]: 67
- Activity [31]: 65
- Activity [32]: 71
- Activity [33]: 62
- Activity [34]: 67
